Legend:
[1] = system: DNA topoisomerase 1 (Bos taurus); assay: The compound was tested for topoisomerase-1 mediated DNA cleavage, activity is expressed as REC(relative effective concentration) i.e., concentration relative to Hoechst 33342.
[2] = system: RPMI 8402; assay: Cytotoxicity against Human lymphoblast (RPMI 8402) cell line; type: functional, cell-based
Method in brief: (§1)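 MTT microtiter tetrazolium assay; human lymphoblast RPMI 8402 and camptothecin-resistant CPT-K5 grown in suspension at 37 °C, 5% CO2, RPMI medium with 10% heat-inactivated FBS, 2 mM L-glutamine, penicillin 100 U/mL, streptomycin 0.1 mg/mL. Continuous exposure to varying drug concentrations; MTT read at end of day 4; IC50 calculated.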

[3] = system: RPMI 8402; assay: Cytotoxicity against Camptothecin-resistant (CPT -K5) cell line.; type: functional, cell-based; conditions: Homo sapiens
Method in brief: as §1

[4] = system: KB 3-1; assay: Cytotoxicity against human epidermoid carcinoma (KB3-1) cell line.; type: functional, cell-based
Method in brief: (§2)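 Human epidermoid carcinoma KB3-1 and vinblastine-selected MDR1-overexpressing KBV-1 grown as monolayers in 5% CO2, Dulbecco's medium with 10% heat-inactivated FBS. Cytotoxicity by MTT microtiter tetrazolium assay after continuous exposure to varying drug concentrations for 4 days; IC50 calculated.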

[5] = system: KB; assay: Cytotoxicity against human epidermoid carcinoma vinblastine-selected multidrug-resistant (KBV-1) cell line.; type: functional, cell-based
Method in brief: as §2

[6] = system: KB; assay: Cytotoxicity against human epidermoid carcinoma vinblastine-selected multidrug-resistant (KBV-1) cell line; type: functional, cell-based
Method in brief: (§3)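 KB3-1 epidermoid carcinoma cells and KBV-1, their vinblastine-selected MDR1-overexpressing variant, were grown as monolayers in 5% CO2 in Dulbecco's medium with 10% heat-inactivated FBS. Viability was measured by MTT tetrazolium microtiter assay after 4 days of continuous exposure to varying drug concentrations, and IC50 was calculated.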

[7] = system: KB 3-1; assay: Cytotoxicity against human epidermoid carcinoma (KB3-1) cell line; type: functional, cell-based
Method in brief: as §3

[8] = system: RPMI 8402; assay: Cytotoxicity against Camptothecin-resistant (CPT -K5) cell line; type: functional, cell-based; conditions: Homo sapiens
Method in brief: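 MTT tetrazolium assay in 96-well plates on CPT-K5, a camptothecin-resistant variant of human lymphoblast RPMI 8402, grown in suspension at 37 °C, 5% CO2 in RPMI medium with 10% heat-inactivated FBS, 2 mM L-glutamine, penicillin and streptomycin. Cells were exposed continuously to varying drug concentrations, with MTT read at the end of day 4. IC50 was calculated.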

| Relative concentration [1] | Compound | IC50 [2] [nM] | IC50 [3] [µM] | IC50 [4] [nM] | IC50 [5] [nM] | IC50 [6] [nM] | IC50 [7] [nM] | IC50 [8] [nM] |
| --- | --- | --- | --- | --- | --- | --- | --- | --- |
| 100 | CCCc1ccc2[nH]c(-c3ccc4[nH]c(-c5ccc6[nH]cnc6c5)nc4c3)nc2c1 | 7600 | 20 |  |  |  |  |  |
| 1000 | COc1ccc(-c2nc3cc(-c4nc5cc(-c6nc7cc(C#N)ccc7[nH]6)ccc5[nH]4)ccc3[nH]2)cc1 | > 20000 |  |  |  |  |  |  |
| 2 | c1cc(-c2ccc3[nH]c(-c4ccc5[nH]c(-c6ccc7[nH]cnc7c6)nc5c4)nc3c2)ccn1 | 35 | 2.5 | 20 | 10 |  |  |  |
| 2 | c1cncc(-c2ccc3[nH]c(-c4ccc5[nH]c(-c6ccc7[nH]cnc7c6)nc5c4)nc3c2)c1 | 35 | 2.5 | 20 | 20 |  |  |  |
| 1 | N#Cc1ccc2[nH]c(-c3ccc4[nH]c(-c5ccc6[nH]cnc6c5)nc4c3)nc2c1 | > 25000 | > 25 |  |  |  |  |  |
| 1000 | N#Cc1ccc2[nH]c(-c3ccc4[nH]cnc4c3)nc2c1 | > 25000 |  |  |  |  |  |  |
|  | CCOc1ccc(-c2nc3cc(-c4nc5cc(N6CCN(C)CC6)ccc5[nH]4)ccc3[nH]2)cc1 | 30 |  |  |  | 1200 | 10 | 900 |
| 3.3 | COc1ccc(-c2nc3cc(-c4nc5cc(C#N)ccc5[nH]4)ccc3[nH]2)cc1 | 27000 |  |  |  |  |  |  |
| 3.3 | c1ccc(-c2ccc3[nH]c(-c4ccc5[nH]c(-c6ccc7[nH]cnc7c6)nc5c4)nc3c2)nc1 | 160 | 5.8 | 50 | 90 |  |  |  |
| 2 | c1ccc(-c2ccc3[nH]c(-c4ccc5[nH]c(-c6ccc7[nH]cnc7c6)nc5c4)nc3c2)cc1 | 90 | 0.58 | 580 | 350 |  |  |  |

| Compound | Relative concentration [1] | IC50 [2] [nM] | IC50 [3] [µM] | IC50 [4] [nM] | IC50 [5] [nM] | IC50 [6] [nM] | IC50 [7] [nM] | IC50 [8] [nM] |
| --- | --- | --- | --- | --- | --- | --- | --- | --- |
| c1ccc2[nH]c(-c3ccc4[nH]c(-c5ccc6[nH]cnc6c5)nc4c3)nc2c1 | 1.1 | 14000 | 28 |  |  |  |  |  |
